Reference: ChEMBL document CHEMBL3227917, “Structure-activity relationships of dimeric Catharanthus alkaloids. 2. Experimental antitumor activities of N-substituted deacetylvinblastine amide (vindesine) sulfates” (J Med Chem, 1979)

Tests used:
[1] = Antitumor activity against mouse Gardner lymphosarcoma allografted in C3H mouse assessed as tumor growth inhibition at 0.20 mg/kg, ip administered daily for 8 to 10 days; format: functional; conditions: route intraperitoneal, read-out: TGI
Summary of the method: (§1)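 Gardner lymphosarcoma in C3H mice; sulfate salts unless noted, given ip daily for 8–10 days, treatment starting 8 days after tumor implantation. Tumor growth inhibition scored as –, 0–25%; +, 26–50%; ++, 51–75%; +++, 76–100%; T, lethal to ≥5 of 10 animals per group. Average of one or more tests.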

[2] = Antitumor activity against mouse Gardner lymphosarcoma allografted in C3H mouse assessed as tumor growth inhibition at 0.05 mg/kg, ip administered daily for 8 to 10 days; format: functional; conditions: route intraperitoneal, read-out: TGI; summary of the method: as §1
[3] = Antitumor activity against mouse Gardner lymphosarcoma allografted in C3H mouse assessed as tumor growth inhibition at 0.40 mg/kg, ip administered daily for 8 to 10 days; format: functional; conditions: route intraperitoneal, read-out: TGI; summary of the method: as §1
[4] = Antitumor activity against mouse Gardner lymphosarcoma allografted in C3H mouse assessed as tumor growth inhibition at 0.10 mg/kg, ip administered daily for 8 to 10 days; format: functional; conditions: route intraperitoneal, read-out: TGI; summary of the method: as §1
[5] = Antitumor activity against mouse Ridgway osteogenic sarcoma allografted in AKR mouse assessed as tumor growth inhibition at 0.40 mg/kg, ip administered daily for 8 to 10 days compound treatment commenced 8 days after tumor implantation; format: functional; conditions: route intraperitoneal, read-out: TGI
[6] = Antitumor activity against mouse Ridgway osteogenic sarcoma allografted in AKR mouse assessed as tumor growth inhibition at 0.20 mg/kg, ip administered daily for 8 to 10 days compound treatment commenced 8 days after tumor implantation; format: functional; conditions: route intraperitoneal, read-out: TGI
Mus musculus = test: Toxicity in C3H mouse allografted with mouse Gardner lymphosarcoma assessed as lethality at 0.40 mg/kg, ip administered daily for 8 to 10 days; format: organism-based; design: dose 0.4 mg/kg, route intraperitoneal; conditions: in vivo, 0.4 mg/kg
Summary of the method: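 Tumor-bearing mice given sulfate salts ip daily for 8–10 days; values are the average of one or more tests. Toxic means lethal to ≥5 of 10 animals per group.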

SMILES | inhibition in vivo at 0.2 mg/kg [1] [%] | inhibition in vivo at 0.05 mg/kg [2] [%] | inhibition in vivo at 0.4 mg/kg [3] [%] | inhibition in vivo at 0.1 mg/kg [4] [%] | inhibition in vivo at 0.4 mg/kg [5] [%] | inhibition in vivo at 0.2 mg/kg [6] [%] | Activity (Mus musculus)
CC[C@]1(O)C[C@H]2CN(CCc3c([nH]c4ccccc34)[C@@](C(=O)OC)(c3cc4c(cc3OC)N(C)[C@H]3[C@@](O)(C(=O)NCCC(=N)OC)[C@H](O)[C@]5(CC)C=CCN6CC[C@]43[C@@H]65)C2)C1 | 0 | 0 | 0 | 0 |  |  | 
CCCCCCNC(=O)[C@@]1(O)[C@H](O)[C@]2(CC)C=CCN3CC[C@@]4(c5cc([C@@]6(C(=O)OC)C[C@@H]7CN(CCc8c6[nH]c6ccccc86)C[C@](O)(CC)C7)c(OC)cc5N(C)[C@@H]14)[C@@H]32 | 26 |  | 0 |  | 0 | 0 | 
CC[C@]1(O)C[C@H]2CN(CCc3c([nH]c4ccccc34)[C@@](C(=O)OC)(c3cc4c(cc3OC)N(C)[C@H]3[C@@](O)(C(=O)NCC(O)CO)[C@H](O)[C@]5(CC)C=CCN6CC[C@]43[C@@H]65)C2)C1 (stereo partly drawn) | 26 |  | 51 |  | 76 | 26 | 
CC[C@]1(O)C[C@H]2CN(CCc3c([nH]c4ccccc34)[C@@](C(=O)OC)(c3cc4c(cc3OC)N(C)[C@H]3[C@@](O)(C(=O)NC5CCCCC5)[C@H](O)[C@]5(CC)C=CCN6CC[C@]43[C@@H]65)C2)C1 | 0 |  | 26 |  | 51 | 26 | 
CC[C@]1(O)C[C@H]2CN(CCc3c([nH]c4ccccc34)[C@@](C(=O)OC)(c3cc4c(cc3OC)N(C)[C@H]3[C@@](O)(C(=O)NCCC#N)[C@H](O)[C@]5(CC)C=CCN6CC[C@]43[C@@H]65)C2)C1 | 76 | 0 | 76 | 0 |  |  | 
CC[C@]1(O)C[C@H]2CN(CCc3c([nH]c4ccccc34)[C@@](C(=O)OC)(c3cc4c(cc3OC)N(C)[C@H]3[C@@](O)(C(=O)NCC(OC)OC)[C@H](O)[C@]5(CC)C=CCN6CC[C@]43[C@@H]65)C2)C1.O=S(=O)(O)O | 76 | 0 |  | 76 |  |  | Toxic
CCCCCCCCCCCCCCCCCC(=O)OCCNC(=O)[C@@]1(O)[C@H](O)[C@]2(CC)C=CCN3CC[C@@]4(c5cc([C@@]6(C(=O)OC)C[C@@H]7CN(CCc8c6[nH]c6ccccc86)C[C@](O)(CC)C7)c(OC)cc5N(C)[C@@H]14)[C@@H]32 | 51 | 0 | 76 | 0 |  |  | 
CC[C@]1(O)C[C@H]2CN(CCc3c([nH]c4ccccc34)[C@@](C(=O)OC)(c3cc4c(cc3OC)N(C)[C@H]3[C@@](O)(C(=O)NCC=O)[C@H](O)[C@]5(CC)C=CCN6CC[C@]43[C@@H]65)C2)C1 | 76 | 0 | 76 | 26 |  |  | 
C#CCNC(=O)[C@@]1(O)[C@H](O)[C@]2(CC)C=CCN3CC[C@@]4(c5cc([C@@]6(C(=O)OC)C[C@@H]7CN(CCc8c6[nH]c6ccccc86)C[C@](O)(CC)C7)c(OC)cc5N(C)[C@@H]14)[C@@H]32.O=S(=O)(O)O | 76 |  |  | 51 |  |  | Toxic
C=CCNC(=O)[C@@]1(O)[C@H](O)[C@]2(CC)C=CCN3CC[C@@]4(c5cc([C@@]6(C(=O)OC)C[C@@H]7CN(CCc8c6[nH]c6ccccc86)C[C@](O)(CC)C7)c(OC)cc5N(C)[C@@H]14)[C@@H]32.O=S(=O)(O)O | 76 |  |  | 0 |  |  | Toxic
